Laboratory results: article PMC6904838 (International Journal for Parasitology: Drugs and Drug …, 2019)

How the values were obtained:
L. infantum amastigotes = assay type: cell-based, Leishmania infantum
How it was run: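 Female BALB/c mice were infected intraperitoneally with 10^8 iRFP-expressing metacyclic promastigotes. After five weeks, spleen cells were collagenase-dispersed into RPMI with 10% FBS and exposed to test compound (0.01–200 μM) at 37 °C, 5% CO2. After 72 h, amastigote viability was read by infrared fluorescence at 713 nm, and EC50 came from a nonlinear fit. HepG2 CC50 (Alamar Blue, 72 h, 0.01–200 μM) was divided by this EC50.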

HepG2 cytotoxicity = assay type: cell-based; conditions: human, HepG2 cells (ATCC HB-8065)
How it was run: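 HepG2 human hepatocarcinoma cells in Glutamax DMEM with 10% FBS and penicillin/streptomycin, seeded and held at 37 °C under 5% CO2. Serial dilutions of test compound (0.01–200 μM) added, viability read after 72 h by Alamar Blue per manufacturer's protocol. CC50 derived by non-linear fitting of viability versus concentration.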

[1] = tested on: L. infantum promastigotes; test: In vitro assay on iRFP-L. infantum promastigotes; assay type: cell-based, Leishmania infantum
How it was run: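 iRFP-expressing L. infantum BCN150 promastigotes at 1 × 10^6 cells/mL in supplemented M199 (25 mM HEPES pH 6.9, 10% FBS). DMSO stocks were diluted in M199 to 0.01–200 μM final, with 72 h exposure at 26 °C. Viability was read as 713 nm infrared fluorescence, in triplicate. EC50 came from nonlinear fits. SIp = HepG2 72 h Alamar Blue CC50 / promastigote EC50.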

## CCCCCCCCCCCCCCCCOP(=O)([O-])OCC[N+](C)(C)C [MTF, Miltefosine]
L. infantum amastigotes
  SIa: Selectivity Index for amastigotes (CC50 HepG2/EC50 amastigotes): 21
HepG2 cytotoxicity
  CC50 at 72 h: 50.4 ± 4.3 µM
[1]
  SIp: Selectivity Index for promastigotes (CC50 HepG2/EC50 promastigotes): 8.5
